Experimental data: ChEMBL document CHEMBL1139469, “Synthesis and 3D QSAR of new pyrazolo[3,4-b]pyridines: potent and selective inhibitors of A1 adenosine receptors” (J Med Chem, 2005)

Legend:
Adenosine receptor A1 [1] = molecular target: T1, Adenosine receptor A1 (Bos taurus, UniProt P28190); assay: Displacement of [3H]DPCPX from adenosine A1 receptor in bovine cerebral cortical membranes; assay type: cell membranes
T1 sequence (P28190 whole entry): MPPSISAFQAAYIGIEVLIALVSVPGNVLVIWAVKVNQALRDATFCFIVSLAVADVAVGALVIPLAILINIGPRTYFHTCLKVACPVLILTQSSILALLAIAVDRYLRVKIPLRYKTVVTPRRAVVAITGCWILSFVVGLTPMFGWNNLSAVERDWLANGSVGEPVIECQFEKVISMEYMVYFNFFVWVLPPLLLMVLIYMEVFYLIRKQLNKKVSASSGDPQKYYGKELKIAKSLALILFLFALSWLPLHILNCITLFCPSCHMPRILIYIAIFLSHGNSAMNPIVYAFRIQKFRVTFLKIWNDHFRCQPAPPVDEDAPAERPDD
Outline: (§1)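 [3H]DPCPX was displaced from A1 sites in bovine cortical membranes. Compounds were taken up in DMSO and diluted in assay buffer, with DMSO at 2% or less final. Ki used at least six concentrations across 3 orders of magnitude and was the mean ± SEM of three independent assays in triplicate.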

[2] = molecular target: Adenosine receptor A2a (Bos taurus); assay: Displacement of [3H]CGS-21680 from adenosine A2A receptor in bovine striatal membranes
[3] = molecular target: Adenosine receptor A1 (Bos taurus) (UniProt P28190); assay: Displacement of [3H]DPCPX from bovine adenosine A1 receptor in bovine cortical membranes
[4] = molecular target: T2, Adenosine receptor A1 (Bos taurus) (UniProt P28190); assay: Displacement of [3H]DPCPX from adenosine A1 receptor in bovine cerebral cortical membranes at 10 uM; assay type: cell membranes; outline: as §1
T2 sequence (whole entry): T1 sequence (P28190 whole entry)

[5] = system: Adenosine receptor A2a (Bos taurus); assay: Displacement of [3HCGS21680 from adenosine A2A receptor in bovine striatal membranes at 10 uM
[6] = molecular target: T3, Adenosine receptor A3 (Homo sapiens) (UniProt P0DMS8); assay: Displacement of [125I]AB-MECA from human adenosine A3 receptor expressed in CHO cells at 10 uM
T3 sequence (whole entry): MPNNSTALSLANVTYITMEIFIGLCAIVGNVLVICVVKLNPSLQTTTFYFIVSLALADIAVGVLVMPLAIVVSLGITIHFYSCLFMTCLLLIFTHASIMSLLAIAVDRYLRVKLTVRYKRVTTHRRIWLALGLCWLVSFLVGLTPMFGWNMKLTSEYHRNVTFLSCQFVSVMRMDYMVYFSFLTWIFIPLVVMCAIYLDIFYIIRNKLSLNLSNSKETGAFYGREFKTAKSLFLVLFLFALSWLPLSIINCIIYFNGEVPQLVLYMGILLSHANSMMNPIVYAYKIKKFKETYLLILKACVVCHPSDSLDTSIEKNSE

Adenosine receptor A1 [7] = molecular target: T4, Adenosine receptor A1 (Homo sapiens, UniProt P30542); assay: Displacement of [3H]DPCPX from human adenosine A1 receptor expressed in CHO cells; assay type: cell-based
T4 sequence (P30542 whole entry): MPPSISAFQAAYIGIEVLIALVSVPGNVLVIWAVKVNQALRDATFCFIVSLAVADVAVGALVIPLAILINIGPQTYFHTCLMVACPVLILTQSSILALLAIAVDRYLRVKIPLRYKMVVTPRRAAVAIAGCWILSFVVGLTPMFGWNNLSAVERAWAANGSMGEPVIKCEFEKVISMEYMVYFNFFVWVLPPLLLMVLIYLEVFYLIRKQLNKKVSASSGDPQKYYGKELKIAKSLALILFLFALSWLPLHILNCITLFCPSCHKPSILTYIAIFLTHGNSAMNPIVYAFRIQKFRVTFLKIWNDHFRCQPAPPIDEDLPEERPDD
Outline: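 Binding used CHO cells transfected with human A1 receptor, with displacement of specific [3H]DPCPX binding. Ligands were in DMSO diluted into buffer, with no more than 2% DMSO final, over at least six concentrations spanning 3 orders of magnitude. Ki values were means ± SEM of three separate assays, each performed in triplicate.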

Adenosine receptor A1 [8] = molecular target: T1, Adenosine receptor A1; assay: Displacement of [3H]DPCPX from adenosine A1 receptor in bovine cerebral cortical membranes in absence of GTP; assay type: cell membranes
Outline: (§2)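 [3H]DPCPX competition binding on bovine cortical membranes, run side by side without and with 1 mM GTP. Compounds dissolved in DMSO and diluted in assay buffer, final DMSO at most 2%. At least six concentrations spanning 3 orders of magnitude were used. Ki given as mean ± SEM of three experiments.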

Adenosine receptor A1 [9] = molecular target: T1, Adenosine receptor A1; assay: Displacement of [3H]DPCPX from adenosine A1 receptor in bovine cerebral cortical membranes in presence of GTP; assay type: cell membranes; outline: as §2

Compound | Ki (Adenosine receptor A1 [1]) | Ki [2] | Ki [3] | inhibition [4] | inhibition [5] | inhibition [6] | Ki (Adenosine receptor A1 [7]) | Ki (Adenosine receptor A1 [8]) | Ki (Adenosine receptor A1 [9])
CCCNc1c(C(=O)OC)cnc2c1cnn2CC(Cl)c1ccccc1 (configuration not stated) | 170 nM | 7670 nM | 158 nM | – | – | – | – | – | –
COC(=O)c1cnc2c(cnn2CC(Cl)c2ccccc2)c1N1CCOCC1 (configuration not stated) | – | – | 10000 nM | 51% | 0% | – | – | – | –
CCCCOC(=O)c1cnc2c(cnn2CC(Cl)c2ccccc2)c1NC1CC1 (configuration not stated) | 895 nM | – | 1000 nM | – | 11% | 0% | – | – | –
CCCNc1c(C(=O)OCCC)cnc2c1cnn2CC(Cl)c1ccccc1 (configuration not stated) | 145 nM | 1390 nM | 158 nM | – | – | – | – | – | –
CCCNc1c(C(=O)OC(C)C)cnc2c1cnn2CC(Cl)c1ccccc1 (configuration not stated) | 24 nM | – | 20 nM | – | 11% | 0% | – | – | –
CCCCOC(=O)c1cnc2c(cnn2CC(Cl)c2ccccc2)c1N1CCOCC1 (configuration not stated) | – | – | 10000 nM | 63% | 16% | – | – | – | –
CC(C)OC(=O)c1cnc2c(cnn2CC(Cl)c2ccccc2)c1NC1CC1 (configuration not stated) | 36 nM | – | 31.6 nM | – | – | 0% | – | – | –
COc1ccc(CCNc2c(C(=O)OC(C)C)cnc3c2cnn3CC(Cl)c2ccccc2)cc1 (configuration not stated) | 7 nM | – | 7.94 nM | – | – | 52% | 17 nM | 7.2 nM | 7.7 nM

More lines, now with the values ahead:

Ki (Adenosine receptor A1 [1]) | Ki [2] | Ki [3] | inhibition [4] | inhibition [5] | inhibition [6] | Ki (Adenosine receptor A1 [7]) | Ki (Adenosine receptor A1 [8]) | Ki (Adenosine receptor A1 [9]) | Compound
22 nM | – | 20 nM | – | – | 38% | – | – | – | CCOC(=O)c1cnc2c(cnn2CC(Cl)c2ccccc2)c1NCCc1ccc(C)cc1 (configuration not stated)
10 nM | – | 10 nM | – | – | 49% | 25 nM | – | – | CCOC(=O)c1cnc2c(cnn2CC(Cl)c2ccccc2)c1NCCc1ccc(OC)cc1 (configuration not stated)
16 nM | – | 15.8 nM | – | – | 53% | 29 nM | – | – | CCOC(=O)c1cnc2c(cnn2CC(Cl)c2ccccc2)c1NCCc1ccccc1F (configuration not stated)
6 nM | – | 6.31 nM | – | – | 41% | 94 nM | 6.3 nM | 7.3 nM | COC(=O)c1cnc2c(cnn2CC(Cl)c2ccccc2)c1NCCc1ccc(OC)cc1 (configuration not stated)
– | – | 10000 nM | 27% | 5% | – | – | – | – | CCCCOC(=O)c1cnc2c(cnn2CC(Cl)c2ccccc2)c1NCc1ccccc1 (configuration not stated)
88 nM | 1230 nM | 79.4 nM | – | – | 0% | – | – | – | COC(=O)c1cnc2c(cnn2CC(Cl)c2ccccc2)c1NCCc1ccccc1 (configuration not stated)
31 nM | 1520 nM | 31.6 nM | – | – | 0% | – | – | – | CC(C)OC(=O)c1cnc2c(cnn2CC(Cl)c2ccccc2)c1NCCc1ccccc1 (configuration not stated)
19 nM | – | 20 nM | – | 63% | 46% | 153 nM | – | – | CCOC(=O)c1cnc2c(cnn2CC(Cl)c2ccccc2)c1NCCc1ccc(Cl)cc1 (configuration not stated)
15 nM | – | 15.8 nM | – | 26% | 40% | 148 nM | – | – | COC(=O)c1cnc2c(cnn2CC(Cl)c2ccccc2)c1NCCc1ccc(C)cc1 (configuration not stated)
12 nM | – | 12.6 nM | – | 30% | 37% | 16 nM | – | – | CCOC(=O)c1cnc2c(cnn2CC(Cl)c2ccccc2)c1NCCc1ccc(F)cc1 (configuration not stated)
